Experimental data published in ChEMBL document CHEMBL4834429, “Discovery of Nanomolar Melanocortin-3 Receptor (MC3R)-Selective Small Molecule Pyrrolidine Bis-Cyclic Guanidine Agonist Compounds Via a High-Throughput "Unbiased" Screening Campaign” (J Med Chem, 2021).

What was measured:
Assay type in all cases: functional, cell-based
Melanocortin receptor 5 = Melanocortin receptor 5 (Mus musculus, UniProt P41149); assay: Agonist activity at mouse melanocortin receptor 5 expressed in HEK293 cells assessed as stimulation of intracellular cAMP accumulation incubated for 24 hrs by beta-galactosidase reporter gene assay
Sequence of Melanocortin receptor 5 (P41149 whole entry): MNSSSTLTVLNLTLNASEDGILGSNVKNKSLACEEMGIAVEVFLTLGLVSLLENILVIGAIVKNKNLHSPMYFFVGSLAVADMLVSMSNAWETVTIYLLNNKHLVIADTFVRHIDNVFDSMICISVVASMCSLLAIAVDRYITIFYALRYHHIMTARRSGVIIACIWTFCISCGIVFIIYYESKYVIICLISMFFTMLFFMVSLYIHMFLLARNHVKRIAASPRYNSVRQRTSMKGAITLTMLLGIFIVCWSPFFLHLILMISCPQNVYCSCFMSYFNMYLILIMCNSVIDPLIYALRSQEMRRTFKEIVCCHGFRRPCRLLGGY

[1] = target: Melanocyte-stimulating hormone receptor (Mus musculus, UniProt Q01727); assay: Antagonist activity at mouse melanocortin receptor 1 expressed in HEK293 cells assessed as inhibition of NDP-MSH-induced intracellular cAMP accumulation incubated for 24 hrs by beta-galactosidase reporter gene assay
Sequence of Melanocyte-stimulating hormone receptor (Q01727 whole entry): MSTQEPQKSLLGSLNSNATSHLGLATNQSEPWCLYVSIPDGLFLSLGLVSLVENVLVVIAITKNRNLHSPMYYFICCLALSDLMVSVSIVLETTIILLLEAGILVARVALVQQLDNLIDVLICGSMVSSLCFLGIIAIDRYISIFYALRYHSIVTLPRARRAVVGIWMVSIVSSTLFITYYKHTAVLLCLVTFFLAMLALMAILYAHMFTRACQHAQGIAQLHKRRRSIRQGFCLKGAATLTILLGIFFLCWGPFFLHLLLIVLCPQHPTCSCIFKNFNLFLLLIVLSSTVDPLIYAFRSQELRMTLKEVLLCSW

[2] = target: Melanocortin receptor 4 (Mus musculus) (UniProt P56450); assay: Agonist activity at mouse melanocortin receptor 4 expressed in HEK293 cells assessed as stimulation of intracellular cAMP accumulation at 10 uM incubated for 24 hrs by beta-galactosidase reporter gene assay relative to control; conditions: filed as agonist
Sequence of Melanocortin receptor 4 (Mus musculus) (P56450 whole entry): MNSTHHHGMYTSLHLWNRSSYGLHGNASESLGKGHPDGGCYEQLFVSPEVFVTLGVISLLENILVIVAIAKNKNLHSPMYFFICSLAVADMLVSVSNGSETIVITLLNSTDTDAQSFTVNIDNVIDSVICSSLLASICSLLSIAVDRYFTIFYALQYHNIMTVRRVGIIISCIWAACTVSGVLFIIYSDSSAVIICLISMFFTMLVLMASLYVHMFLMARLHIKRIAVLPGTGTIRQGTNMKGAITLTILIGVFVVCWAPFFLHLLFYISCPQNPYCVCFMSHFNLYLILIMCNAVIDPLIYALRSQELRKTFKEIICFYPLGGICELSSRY
Method in brief: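 After lysis, ONPG hydrolysis was read at 405 nm and normalized to Bradford protein and maximal NDP-MSH response. Duplicates, ≥3 independent experiments; 100 μM dropped from fits where toxic.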

Melanocortin receptor 3 = Melanocortin receptor 3 (Mus musculus, UniProt P33033); assay: Antagonist activity at mouse melanocortin receptor 3 expressed in HEK293 cells assessed as inhibition of NDP-MSH-induced intracellular cAMP accumulation incubated for 24 hrs by beta-galactosidase reporter gene assay
Sequence of Melanocortin receptor 3 (P33033 whole entry): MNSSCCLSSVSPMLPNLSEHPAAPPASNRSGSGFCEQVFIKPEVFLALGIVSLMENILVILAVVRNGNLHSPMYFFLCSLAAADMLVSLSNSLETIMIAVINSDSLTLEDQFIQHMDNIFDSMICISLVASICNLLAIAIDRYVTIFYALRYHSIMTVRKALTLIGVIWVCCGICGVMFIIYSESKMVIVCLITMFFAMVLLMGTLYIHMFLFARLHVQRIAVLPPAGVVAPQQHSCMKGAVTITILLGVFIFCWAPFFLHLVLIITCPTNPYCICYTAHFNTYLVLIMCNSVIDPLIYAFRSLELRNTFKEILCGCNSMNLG

EC50 (Melanocortin receptor 5): 2.18 µM | EC50 [1]: > 100 µM | Emax [2]: 51% | EC50 (Melanocortin receptor 3): > 100 µM
Structure (SMILES): CCC[C@@H]1CN([C@H](Cc2ccccc2)CN2CCC[C@H]2CN2C(=N)NC[C@H]2CC(C)C)C(=N)N1CCCC(C)C
